Measured values of several laboratories.
Protocols differ between the studies behind these lines. Values after ≈ are worked out from the molar mass of the structure shown.

SMILES	organism	assay	system	conditions	endpoint	result
Cc1ccc2[nH]nc(-c3nnc(Nc4ccc(F)cc4Cl)s3)c2c1	Pseudomonas aeruginosa	microbial growth	ATCC27853	–	MIC	96.1 µg/mL
CO[C@H]1/C=C/O[C@@]2(C)Oc3c(C)c(O)c4c(c3C2=O)C2=NC3(CCN(CC(C)C)CC3)NC2=C(NC(=O)/C(C)=C\C=C\[C@H](C)[C@H](O)[C@@H](C)[C@@H](O)[C@@H](C)[C@H](OC(C)=O)[C@@H]1C)C4=O	Mycobacteroides abscessus	microbial growth, agar dilution	ATCC19977	–	MIC	11.2 µM
CNC(C)C1CCC(N)C(OC2C(N)CC(N)C(OC3OCC(C)(O)C(NC)C3O)C2O)O1 (stereo not shown)	Pseudomonas aeruginosa	microbial killing, broth dilution	ATCC27853	24 h	MBC	8000 µM (≈ 3820 µg/mL)
CCOC(=O)/C=C1/SC(N/N=C/c2c(-c3ccc(F)cc3)nc3ncccn23)=NC1=O	Pseudomonas aeruginosa	microbial growth, well diffusion	ATCC27853	100 µg/mL	inhibition zone	11 mm
O=C(O)c1cn(C2CC2)c2cc(N3CCNCC3)c(F)cc2c1=O	Pseudomonas aeruginosa	microbial growth, broth dilution	–	–	MIC90	1.56 µM (≈ 0.517 µg/mL)
CN[C@H](CC(C)C)C(=O)N[C@H]1C(=O)N[C@@H](CC(N)=O)C(=O)N[C@H]2C(=O)N[C@H]3C(=O)N[C@H](C(=O)N[C@H](C(=O)O)c4cc(O)cc(O)c4-c4cc3ccc4O)[C@H](O)c3ccc(c(Cl)c3)Oc3cc2cc(c3O[C@@H]2O[C@H](CO)[C@@H](O)[C@H](O)[C@H]2O[C@H]2C[C@](C)(N)[C@H](O)[C@H](C)O2)Oc2ccc(cc2Cl)[C@H]1O	Kocuria	microbial growth, broth dilution	–	–	MIC	0.67 µM
CCCS(=O)(=O)Oc1ccc(C=NNC(=O)CSc2nc3c(C)cccc3c(=O)n2-c2ccccc2)cc1OC	Pseudomonas aeruginosa	microbial growth, well diffusion	–	20 µg/mL	inhibition zone	2 mm
CC(=O)c1sc(N/N=C/c2c(-c3ccccc3)nc3ncccn23)nc1C	Pseudomonas aeruginosa	microbial growth, well diffusion	ATCC27853	100 µg/mL	inhibition zone	14 mm
CC1(C)S[C@@H]2[C@H](NC(=O)[C@H](N)c3ccccc3)C(=O)N2[C@H]1C(=O)O	Kocuria	microbial growth, broth dilution	–	–	MIC	1.34 µM
COc1ccc(C=NNC(=O)CSc2nc3c(C)cccc3c(=O)n2-c2ccccc2)cc1OS(C)(=O)=O	Pseudomonas aeruginosa	microbial growth, well diffusion	–	20 µg/mL	inhibition zone	2 mm
